b-catenin transl: modulators of beta-catenin nuclear translocation, primary screen, imaging, HeLa cells, immunofluorescence, high-content. nuclear translocation activity, % at 5 µM. actives 0.3% (n = 190,000). AID 1665, 2009;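 active means nuclear translocation activity above 50% at 5 µM, with a well cell count of 50 or more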;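 further: per-cell ratio of nuclear to cytoplasmic median beta-catenin stain intensity; plate controls were DMSO negative control for no effect and GSK-3 inhibitor IX positive control for full effect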
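test system = HeLa cells, endogenous beta-catenin | dosing = single 5 µM dose plus 0.02–20 µM confirmation series | times = compound treatment 24 h, 37°C, 5% CO2 | technique = beta-catenin immunofluorescence imaging with DAPI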
IEC-6 tox: cytotoxicity in IEC-6 intestinal epithelial cells, primary screen, cytotoxicity control for KLF5 inhibitor project, cell-based, luminescence; actives 0.78% (n = 290,000); inhibition, % at 5 µM; AID 1825, 2009; IEC-6 cytotoxicity, luminescence viability;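 further: 0% = plate median of test compound wells and 100% = cytotoxic reference compound wells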
Ba/F3 V617F tox: reduced viability of JAK2V617F-dependent Ba/F3 cells, primary screen, JAK2V617F inhibitor project, cell-based, Ba/F3 EpoR-JAK2V617F, luminescence; ATP luminescence; inhibition, % at 5.6 µM; actives 1.1% (n = 220,000); AID 1446, 2008;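 active means inhibition above the campaign mean plus 3 SD over all tested compounds, cut at about 24% in these data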;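 further: cytokine-independent growth of Ba/F3 cells driven by EpoR plus mutant JAK2; 0% = DMSO-treated cells and 100% = JAK inhibitor I control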
MT stabilizer: microtubule stabilizers in HeLa cells, primary screen, imaging, high-content imaging. HeLa tubulin immunostaining HCS, 24 h; share of cells brighter than vehicle mean+2SD. % tubulin-high responders, % at 10 µM. actives 0.83% (n = 200,000);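 active means plate Z-score above 3 for both tubulin-high and condensed-nucleus cell shares, with cell loss under 80%, at 10 µM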;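 further: anti alpha tubulin signal scored within the nucleus-defined area of each cell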
BaF3 parental: parental Ba/F3 cell viability inhibition, counter-screen for JAK2V617F inhibitor project, murine pro-B, CellTiter-Glo luminescence. inhibition, % at 5.6 µM. actives 1.1% (n = 220,000). CellTiter-Glo ATP luminescence;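 active means inhibition above a per-campaign cutoff, the mean inhibition of all tested compounds plus 3 SD, cut at about 27% in these data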;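 further: 0% = DMSO wells and 100% = JAK Inhibitor I control wells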
APP 5UTR inh: inhibitors of APP translation via 5'UTR reporter, primary screen, APP 5'UTR luciferase, SH-SY5Y cells; inhibition, % at 2 µM; actives 0.82% (n = 190,000); SH-SY5Y APP 5'UTR-luciferase reporter, luminescence;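 active means inhibition above a set limit, derived from the sample mean plus 3 SD, cut at about 45% in these data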
IEC-6 cytotox cf: cytotoxic compounds in IEC-6 epithelial cells, confirmation, cytotoxicity control, cell-based, luminescence. inhibition, % at 5 µM. shares compounds with IEC-6 tox. actives 63% (n = 1,900). IEC-6 rat intestinal epithelial viability;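 further: 0% = vehicle and 100% = reference cytotoxic drug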
* hit, by the source's call; x = no result given. A selection: hits, their analogues and other compounds. The true share with any hit is near 2.2%. Unless noted, no stated cut-off is given here; in the data, active means inhibition above about 22%; inactive means the rest.

SMILES	b-catenin transl	IEC-6 tox	Ba/F3 V617F tox	MT stabilizer	BaF3 parental	APP 5UTR inh	IEC-6 cytotox cf
O=C(CCCn1c(=O)[nH]c2ccc(Br)cc2c1=O)NCc1ccc(Cl)cc1	-1.0	-3.3	2.3	2.4	1.9	-10.9	x
CSc1ccc(/C=N/NC(=O)c2cc(O)cc(O)c2)cc1	-0.8	7.4	-1.4	2.5	2.6	-50.0	x
COc1ccc2c(c1)C(C)=CC(C)(C)N2S(=O)(=O)c1ccc(NC(C)=O)cc1	x	90.1*	x	x	x	x	56.6*
CCOc1ccc2nc(NC(=O)c3ccoc3C)sc2c1	-3.8	26.0*	27.0*	1.8	28.3*	-167.7	36.4*
CCOc1cc(/C=N/Nc2cc(C)nc(-n3nc(C)cc3C)n2)ccc1O	2.5	53.5*	-1.2	x	-1.5	x	16.2
CCOC(=O)c1[nH]c(C)c(C(=O)Nc2cc(Cl)ccc2C)c1C	58.1*	82.0*	73.6*	38.1*	73.2*	95.4*	63.1*
Cc1sc2ncnc(Sc3nnnn3-c3ccccc3)c2c1C	-0.6	1.8	-2.3	5.4	3.8	5.3	x
COc1ccc(OC)c(C2(O)CSC(=Nc3cccnc3)N2Cc2ccco2)c1 (centres undefined)	-0.5	6.4	5.7	2.2	11.4	6.4	x
COc1ccc(C2=NN(C(=O)c3cccs3)C(O)(C(F)(F)F)C2)cc1 (centres undefined)	-1.4	53.6*	-1.5	1.7	3.2	24.4	40.8*
CCOc1cc(N2CCOCC2)c(OCC)cc1NS(=O)(=O)c1ccc(Cl)s1	9.5	56.9*	17.0	39.8*	54.7*	26.1	58.2*
O=C(/C=C/c1ccco1)Nc1cccnc1	0.4	2.8	-0.9	1.6	5.5	-10.1	x
CCOC(=O)Nc1nc(-c2ccccc2)c(C(=O)c2ccccc2)s1	x	86.4*	79.8*	14.0	79.8*	94.4*	57.7*
Cc1ccc2oc(=O)c(/C=C(\O)C(C)(C)C)nc2c1	-1.2	0.5	-1.5	2.2	2.4	-4.4	x
CCC(C)NCCOCCOc1ccc(Cl)c2ccccc12 (centres undefined)	1.4	33.9*	5.2	7.2	0.9	-3.5	14.8
Cc1cccc(C)c1NC(=O)c1nc(S(=O)(=O)Cc2ccccc2)ncc1Cl	x	38.0*	x	x	x	x	15.2
CCOc1ccc(-c2cc(C(=O)NCCCN3CCCC3)c3ccccc3n2)cc1	x	0.9	x	x	x	x	x
COc1ccc(-n2ncc3c2CC(C)(C)CC3NC(=O)c2cn[nH]c2)cc1 (centres undefined)	x	4.9	x	x	x	x	x
COc1cccc(Oc2cnc(N)nc2-c2ccc(OC)cc2O)c1	1.6	45.4*	68.4*	20.0	62.1*	60.8*	33.0*
CC(C)C[C@H](N)c1nnc(SCC(=O)Nc2ccc(Br)cc2)o1	x	2.2	x	x	x	x	x
COc1cc(OC)cc(C(=O)N/N=C(\C)CC(=O)Nc2ccccn2)c1	x	73.6*	x	x	x	x	6.2
Cc1cc(C)n(-c2nc3ccccc3c(=O)n2OCC#N)n1	x	85.5*	x	x	x	x	51.8*
COc1ccc(Nc2nc(-c3sc(C)nc3C)cs2)cc1	x	76.4*	x	x	x	x	56.1*
CC(=O)Nc1nc(-c2ccc3c(c2)CCN3C(=O)C2CC2)c(C)s1	x	49.4*	x	x	x	x	3.9
COc1ccc2nc(C)cc(SCC(=O)N/N=C/c3ccc(O)c(O)c3)c2c1	-1.6	1.7	4.6	4.0	-0.5	25.4	x
Cc1cccc(CS(=O)(=O)c2ncc(Cl)c(C(=O)NCc3ccccc3)n2)c1	x	61.6*	x	x	x	x	29.3*
SMILES	b-catenin transl	IEC-6 tox	Ba/F3 V617F tox	MT stabilizer	BaF3 parental	APP 5UTR inh	IEC-6 cytotox cf
CCOC(=O)c1[nH]c(C)c(C(=O)Nc2ccccc2C)c1C	43.0	56.1*	71.0*	30.6*	66.5*	84.2*	51.1*
O=C(CCn1cnc(-c2ccccc2)c1-c1ccccc1)N/N=C/c1ccccc1O	-3.4	7.6	-5.3	6.6	-2.2	1.4	x
CCN(c1ccccc1)S(=O)(=O)c1ccc(NC(=O)c2nc(S(C)(=O)=O)ncc2Cl)cc1	x	99.8*	x	x	x	x	12.0
C/C(=N\NC(=O)C(C)Sc1ccccc1)c1ccc([N+](=O)[O-])cc1 (centres undefined)	x	3.9	x	x	x	x	x
CC1(C)CC(=O)C2=C(C1)OC(N)=C(C#N)C21C(=O)N(CN2CCOCC2)c2ccccc21 (centres undefined)	0.1	-1.9	-4.3	2.8	0.1	-7.8	x
O=C(Nc1nc2cc3c(cc2s1)OCCO3)c1ccco1	x	22.8*	x	x	x	x	9.7
Clc1cccc2c1Sc1ccccc1CC2N1CCNCC1 (centres undefined)	39.5	23.4*	5.8	8.3	7.8	1.9	9.1
CCOc1ccccc1NC(=O)Cn1nnc(C(=O)NCc2ccco2)c1N	x	86.9*	87.0*	24.7*	85.6*	96.0*	58.2*
Cc1ccc(C(=O)CCNc2ccc(F)c(Cl)c2)o1	2.4	30.8*	46.4*	1.9	57.7*	-31.3	34.3*
N#CC1(c2ccccc2)CCN(S(=O)(=O)c2ccc(OC(F)(F)F)cc2)CC1	x	5.0	x	x	x	x	x
COc1ccc2cc(S(=O)(=O)NC3CC(C)(C)NC(C)(C)C3)ccc2c1	x	-7.4	x	x	x	x	x
CC(=O)NC1=NN(C(C)=O)C(C)(c2cccs2)S1 (centres undefined)	1.6	56.5*	62.1*	39.3*	61.6*	5.4	38.0*
CCOc1ccccc1NC(=O)c1nnn(CC(=O)Nc2ccc3c(c2)OCO3)c1N	x	3.3	x	x	x	x	x
Cc1ccsc1/C=N/NC(=O)c1cc(-c2ccncc2)nc2ccccc12	44.0	72.4*	70.6*	9.6	75.5*	93.8*	57.8*
Cc1ccccc1N1CC(O)(c2cccs2)[N+]2=C1CCCC2 (centres undefined)	1.3	0.1	6.6	3.8	6.5	-4.2	x
CCOC(=O)N1CCN(C2CCCN(C(=O)c3cccc(Cl)c3)C2)CC1 (centres undefined)	x	0.0	x	x	x	x	x
CCCc1cc(=O)[nH]c(SCC(=O)Nc2ccc(Br)cc2Br)n1	-0.5	-2.9	-1.4	5.7	-1.3	-4.2	x
CNc1nc(-c2cccs2)cc(C(F)(F)F)c1C#N	-2.3	-7.9	-2.6	x	-2.9	x	x
Cc1cccc(NC(=O)c2ccc([N+](=O)[O-])o2)c1C	-0.8	34.0*	4.6	5.0	-7.8	5.4	23.0*
C(=N\Nc1nc(Nc2ccccc2)nc(N2CCOCC2)n1)/c1c[nH]c2ccccc12	x	85.6*	78.1*	7.8	66.7*	21.4	97.2*
COc1ccc(/C(C)=N/NC(=S)NCCc2ccccc2)c(O)c1	x	40.3*	x	x	x	x	2.0
COc1ccc(CN=Cc2[nH]c3ccc(Br)c(Cl)c3c2O)cc1	2.5	4.3	-5.1	2.2	-1.5	-17.1	x
COc1ccc(C2c3c(-c4ccccc4O)n[nH]c3C(=O)N2CCc2ccc(OC)c(OC)c2)cc1 (centres undefined)	x	-0.5	0.8	1.8	2.9	0.8	x
CCC1=Nc2cc(C(=O)NCCCN3CCOCC3)ccc2Sc2ccccc21	x	5.0	x	x	x	x	x
COCCNC(=S)N1CCN(Cc2ccc3c(c2)OCO3)CC1	x	-3.9	x	x	x	x	x
Cc1cccc2cc(CN(CC3CCCO3)C(=O)c3ccco3)c(=O)[nH]c12 (centres undefined)	-3.8	-3.4	-0.8	4.4	3.8	0.8	x
